Assay results from ChEMBL document CHEMBL2346500, “Design and synthesis of dual-action inhibitors targeting histone deacetylases and 3-hydroxy-3-methylglutaryl coenzyme A reductase for cancer treatment” (J Med Chem, 2013).

test system: MEF; test: Cytotoxicity against mouse MEF cells after 72 hrs by MTT assay; format: ADME, cell-based; conditions: not given

Row | Structure (SMILES) | IC50
1 | CC[C@H](C)C(=O)O[C@H]1C[C@@H](C)C=C2C=C[C@H](C)[C@H](CC[C@@H](O)C[C@@H](O)CC(=O)NO)[C@H]21 | > 100000 nM
2 | CCC(C)(C)C(=O)O[C@H]1C[C@@H](C)C=C2C=C[C@H](C)[C@H](CC[C@@H](O)C[C@@H](O)CC(=O)NO)[C@H]21 | > 100000 nM
3 | CC(C)c1c(C(=O)Nc2ccccc2)c(-c2ccccc2)c(-c2ccc(F)cc2)n1CC[C@@H](O)C[C@@H](O)CC(=O)NO | > 100000 nM
4 | CC[C@H](C)C(=O)O[C@H]1C[C@@H](C)C=C2C=C[C@H](C)[C@H](CC[C@@H]3C[C@@H](O)CC(=O)O3)[C@H]21 [LOVASTATIN] | 35000 nM
5 | CC(C)c1c(C(=O)Nc2ccccc2)c(-c2ccccc2)c(-c2ccc(F)cc2)n1CC[C@@H](O)C[C@@H](O)CC(=O)O [ATORVASTATIN] | 30700 nM

test system: Hs68; test: Cytotoxicity against human HS68 cells after 72 hrs by MTT assay; format: ADME, cell-based; conditions: Hs68, 72 h

Row | Structure (SMILES) | IC50
6 | CC[C@H](C)C(=O)O[C@H]1C[C@@H](C)C=C2C=C[C@H](C)[C@H](CC[C@@H](O)C[C@@H](O)CC(=O)NO)[C@H]21 | > 100000 nM
7 | CCC(C)(C)C(=O)O[C@H]1C[C@@H](C)C=C2C=C[C@H](C)[C@H](CC[C@@H](O)C[C@@H](O)CC(=O)NO)[C@H]21 | > 100000 nM
8 | CC(C)c1c(C(=O)Nc2ccccc2)c(-c2ccccc2)c(-c2ccc(F)cc2)n1CC[C@@H](O)C[C@@H](O)CC(=O)NO | > 100000 nM
9 | CC[C@H](C)C(=O)O[C@H]1C[C@@H](C)C=C2C=C[C@H](C)[C@H](CC[C@@H]3C[C@@H](O)CC(=O)O3)[C@H]21 [LOVASTATIN] | 23200 nM

test system: A549; test: Selectivity index, ratio of IC50 for mouse MEF cells to IC50 for human A549 cells; format: functional; conditions: not given

Row | Structure (SMILES) | Ratio IC50
10 | CC[C@H](C)C(=O)O[C@H]1C[C@@H](C)C=C2C=C[C@H](C)[C@H](CC[C@@H](O)C[C@@H](O)CC(=O)NO)[C@H]21 | >5.6
11 | CCC(C)(C)C(=O)O[C@H]1C[C@@H](C)C=C2C=C[C@H](C)[C@H](CC[C@@H](O)C[C@@H](O)CC(=O)NO)[C@H]21 | >5
12 | CC(C)c1c(C(=O)Nc2ccccc2)c(-c2ccccc2)c(-c2ccc(F)cc2)n1CC[C@@H](O)C[C@@H](O)CC(=O)NO | >5.7

target: T1, 3-hydroxy-3-methylglutaryl-coenzyme A reductase (Homo sapiens, UniProt P04035); test: Inhibition of recombinant HMG-CoA reductase (unknown origin) after 10 mins by spectrophotometric analysis; conditions: not given
T1 sequence (P04035 whole entry): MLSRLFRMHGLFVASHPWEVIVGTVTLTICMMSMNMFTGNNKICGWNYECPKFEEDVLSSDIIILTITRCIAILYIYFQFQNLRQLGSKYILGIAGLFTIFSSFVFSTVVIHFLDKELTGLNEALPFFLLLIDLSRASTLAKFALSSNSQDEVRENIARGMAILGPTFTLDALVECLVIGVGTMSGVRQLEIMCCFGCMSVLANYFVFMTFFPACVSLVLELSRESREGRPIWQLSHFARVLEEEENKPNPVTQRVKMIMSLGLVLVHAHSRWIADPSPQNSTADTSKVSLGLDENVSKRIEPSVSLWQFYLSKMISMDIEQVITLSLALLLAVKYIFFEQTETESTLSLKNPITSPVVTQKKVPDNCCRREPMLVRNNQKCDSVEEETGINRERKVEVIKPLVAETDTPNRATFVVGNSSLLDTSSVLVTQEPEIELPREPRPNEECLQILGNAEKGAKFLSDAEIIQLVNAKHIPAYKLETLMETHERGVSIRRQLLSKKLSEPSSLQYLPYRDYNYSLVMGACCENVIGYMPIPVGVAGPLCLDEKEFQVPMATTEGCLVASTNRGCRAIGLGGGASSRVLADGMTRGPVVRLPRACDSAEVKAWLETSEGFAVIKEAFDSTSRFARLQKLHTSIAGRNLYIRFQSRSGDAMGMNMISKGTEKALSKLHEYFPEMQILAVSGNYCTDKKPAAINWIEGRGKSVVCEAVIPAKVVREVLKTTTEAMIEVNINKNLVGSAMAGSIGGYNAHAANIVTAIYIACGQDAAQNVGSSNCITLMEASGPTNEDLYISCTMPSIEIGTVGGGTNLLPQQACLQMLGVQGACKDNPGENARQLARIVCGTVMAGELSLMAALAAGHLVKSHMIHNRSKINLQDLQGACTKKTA

Row | IC50 | Structure (SMILES)
13 | 13.1 nM | CCC(C)(C)C(=O)O[C@H]1C[C@@H](C)C=C2C=C[C@H](C)[C@H](CC[C@@H](O)C[C@@H](O)CC(=O)NO)[C@H]21
14 | 12.3 nM | CC(C)c1c(C(=O)Nc2ccccc2)c(-c2ccccc2)c(-c2ccc(F)cc2)n1CC[C@@H](O)C[C@@H](O)CC(=O)NO

Row | Structure (SMILES) | IC50
15 | CC[C@H](C)C(=O)O[C@H]1C[C@@H](C)C=C2C=C[C@H](C)[C@H](CC[C@@H](O)C[C@@H](O)CC(=O)NO)[C@H]21 | 16.8 nM

target: T2, Protein deacetylase HDAC6 (Homo sapiens) (UniProt Q9UBN7); test: Inhibition of HDAC6 in human A549 cells assessed as increase in tubulin acetylation after 24 hrs by Western blotting analysis; format: cell-based; conditions: not given
T2 sequence (whole entry): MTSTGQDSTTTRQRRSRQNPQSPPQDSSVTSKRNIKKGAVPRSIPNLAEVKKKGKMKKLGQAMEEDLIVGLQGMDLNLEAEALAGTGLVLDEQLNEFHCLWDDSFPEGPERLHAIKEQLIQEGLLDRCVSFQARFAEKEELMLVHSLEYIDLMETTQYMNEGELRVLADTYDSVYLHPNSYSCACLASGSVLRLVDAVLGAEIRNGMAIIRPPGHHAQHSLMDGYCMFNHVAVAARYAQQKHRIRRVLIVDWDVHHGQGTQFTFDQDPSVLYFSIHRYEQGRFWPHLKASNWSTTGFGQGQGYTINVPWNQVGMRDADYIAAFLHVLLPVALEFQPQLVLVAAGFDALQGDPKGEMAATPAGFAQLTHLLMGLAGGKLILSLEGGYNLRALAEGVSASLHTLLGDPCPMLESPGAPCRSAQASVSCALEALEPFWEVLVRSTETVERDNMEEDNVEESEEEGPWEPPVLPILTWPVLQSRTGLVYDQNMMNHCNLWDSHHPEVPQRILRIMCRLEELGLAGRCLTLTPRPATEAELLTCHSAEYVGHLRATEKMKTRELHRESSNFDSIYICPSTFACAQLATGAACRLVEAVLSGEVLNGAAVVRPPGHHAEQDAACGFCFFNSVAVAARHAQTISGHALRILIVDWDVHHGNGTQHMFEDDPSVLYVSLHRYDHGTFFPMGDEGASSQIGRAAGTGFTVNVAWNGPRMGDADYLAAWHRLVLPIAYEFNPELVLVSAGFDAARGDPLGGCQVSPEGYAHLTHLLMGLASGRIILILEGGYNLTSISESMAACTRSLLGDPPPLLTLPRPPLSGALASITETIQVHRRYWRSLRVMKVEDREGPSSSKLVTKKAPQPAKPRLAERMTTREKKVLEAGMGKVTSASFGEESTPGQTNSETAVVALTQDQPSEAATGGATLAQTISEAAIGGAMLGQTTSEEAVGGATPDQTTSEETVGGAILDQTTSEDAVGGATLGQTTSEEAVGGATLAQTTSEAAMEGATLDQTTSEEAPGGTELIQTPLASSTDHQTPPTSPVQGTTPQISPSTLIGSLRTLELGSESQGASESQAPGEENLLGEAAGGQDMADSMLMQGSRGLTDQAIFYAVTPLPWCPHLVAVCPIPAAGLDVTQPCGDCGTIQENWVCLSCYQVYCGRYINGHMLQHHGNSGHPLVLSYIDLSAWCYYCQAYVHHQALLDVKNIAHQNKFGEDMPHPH
Procedure, shortened: (§1)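 A549 cells (DMEM, 10% FBS, penicillin/streptomycin, 5% CO2) exposed to compounds at indicated doses for 24 h. Cells lysed on ice, total lysates run on SDS–PAGE and immunoblotted with antibodies to acetyl-histone H3, acetyl-tubulin and actin. Loading normalised to β-actin.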

Row | inhibition | Structure (SMILES)
16 | Dose-dependent effect | CCC(C)(C)C(=O)O[C@H]1C[C@@H](C)C=C2C=C[C@H](C)[C@H](CC[C@@H](O)C[C@@H](O)CC(=O)NO)[C@H]21
17 | Dose-dependent effect | CC(C)c1c(C(=O)Nc2ccccc2)c(-c2ccccc2)c(-c2ccc(F)cc2)n1CC[C@@H](O)C[C@@H](O)CC(=O)NO

Row | Structure (SMILES) | inhibition
18 | CC[C@H](C)C(=O)O[C@H]1C[C@@H](C)C=C2C=C[C@H](C)[C@H](CC[C@@H](O)C[C@@H](O)CC(=O)NO)[C@H]21 | Dose-dependent effect

target: Histone deacetylase (Homo sapiens) (UniProt Q13547+O15379+Q9UBN7+Q92769+Q9UQL6+Q8WUI4+Q9BY41+Q96DB2+P56524+Q9UKV0+Q969S8); test: Inhibition of class 1 HDAC in human A549 cells assessed as increase in histone acetylation after 24 hrs by Western blotting analysis; format: cell-based; conditions: not given; procedure, shortened: as §1

Row | inhibition | Structure (SMILES)
19 | Dose-dependent effect | CCC(C)(C)C(=O)O[C@H]1C[C@@H](C)C=C2C=C[C@H](C)[C@H](CC[C@@H](O)C[C@@H](O)CC(=O)NO)[C@H]21
20 | Dose-dependent effect | CC(C)c1c(C(=O)Nc2ccccc2)c(-c2ccccc2)c(-c2ccc(F)cc2)n1CC[C@@H](O)C[C@@H](O)CC(=O)NO

Row | Structure (SMILES) | inhibition
21 | CC[C@H](C)C(=O)O[C@H]1C[C@@H](C)C=C2C=C[C@H](C)[C@H](CC[C@@H](O)C[C@@H](O)CC(=O)NO)[C@H]21 | Dose-dependent effect

target: T3, Protein deacetylase HDAC6 (Homo sapiens, UniProt Q9UBN7); test: Inhibition of recombinant HDAC6 (unknown origin) after 10 mins by fluorimetric analysis; conditions: not given
T3 sequence (Q9UBN7 whole entry): T2 sequence (whole entry)

Row | IC50 | Structure (SMILES)
22 | 69.5 nM | CCC(C)(C)C(=O)O[C@H]1C[C@@H](C)C=C2C=C[C@H](C)[C@H](CC[C@@H](O)C[C@@H](O)CC(=O)NO)[C@H]21
23 | 86.6 nM | CC(C)c1c(C(=O)Nc2ccccc2)c(-c2ccccc2)c(-c2ccc(F)cc2)n1CC[C@@H](O)C[C@@H](O)CC(=O)NO

Row | Structure (SMILES) | IC50
24 | CC[C@H](C)C(=O)O[C@H]1C[C@@H](C)C=C2C=C[C@H](C)[C@H](CC[C@@H](O)C[C@@H](O)CC(=O)NO)[C@H]21 | 51 nM

target: T1, 3-hydroxy-3-methylglutaryl-coenzyme A reductase; test: Inhibition of HMG-CoA reductase in human A549 cells after 5 mins by spectrophotometric analysis; conditions: not given

Row | IC50 | Structure (SMILES)
25 | 7900 nM | CCC(C)(C)C(=O)O[C@H]1C[C@@H](C)C=C2C=C[C@H](C)[C@H](CC[C@@H](O)C[C@@H](O)CC(=O)NO)[C@H]21
26 | 5700 nM | CC(C)c1c(C(=O)Nc2ccccc2)c(-c2ccccc2)c(-c2ccc(F)cc2)n1CC[C@@H](O)C[C@@H](O)CC(=O)NO

Row | Structure (SMILES) | IC50
27 | CC[C@H](C)C(=O)O[C@H]1C[C@@H](C)C=C2C=C[C@H](C)[C@H](CC[C@@H](O)C[C@@H](O)CC(=O)NO)[C@H]21 | 15900 nM

target: Histone deacetylase 2 (Homo sapiens, UniProt Q92769); test: Inhibition of recombinant HDAC2 (unknown origin) after 10 mins by fluorimetric analysis; conditions: not given
Sequence (Q92769 whole entry): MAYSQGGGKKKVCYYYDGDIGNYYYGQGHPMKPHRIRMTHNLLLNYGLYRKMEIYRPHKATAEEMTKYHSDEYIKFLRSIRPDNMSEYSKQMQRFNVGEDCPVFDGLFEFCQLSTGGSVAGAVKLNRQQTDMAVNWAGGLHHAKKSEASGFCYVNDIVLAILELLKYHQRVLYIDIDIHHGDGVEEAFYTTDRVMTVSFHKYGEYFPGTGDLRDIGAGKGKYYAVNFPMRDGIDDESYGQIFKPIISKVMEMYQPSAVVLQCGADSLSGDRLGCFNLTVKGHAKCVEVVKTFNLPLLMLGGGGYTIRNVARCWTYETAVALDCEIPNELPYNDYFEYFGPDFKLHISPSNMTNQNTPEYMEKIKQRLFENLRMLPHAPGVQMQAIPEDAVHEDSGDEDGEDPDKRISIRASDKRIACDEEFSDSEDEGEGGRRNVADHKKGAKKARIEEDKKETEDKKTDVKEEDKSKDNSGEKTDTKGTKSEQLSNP

Row | Structure (SMILES) | IC50
28 | CC[C@H](C)C(=O)O[C@H]1C[C@@H](C)C=C2C=C[C@H](C)[C@H](CC[C@@H](O)C[C@@H](O)CC(=O)NO)[C@H]21 | 468 nM
29 | CCC(C)(C)C(=O)O[C@H]1C[C@@H](C)C=C2C=C[C@H](C)[C@H](CC[C@@H](O)C[C@@H](O)CC(=O)NO)[C@H]21 | 414 nM

target: Histone deacetylase 1 (Homo sapiens, UniProt Q13547); test: Inhibition of recombinant HDAC1 (unknown origin) after 10 mins by fluorimetric analysis; conditions: not given
Sequence (Q13547 whole entry): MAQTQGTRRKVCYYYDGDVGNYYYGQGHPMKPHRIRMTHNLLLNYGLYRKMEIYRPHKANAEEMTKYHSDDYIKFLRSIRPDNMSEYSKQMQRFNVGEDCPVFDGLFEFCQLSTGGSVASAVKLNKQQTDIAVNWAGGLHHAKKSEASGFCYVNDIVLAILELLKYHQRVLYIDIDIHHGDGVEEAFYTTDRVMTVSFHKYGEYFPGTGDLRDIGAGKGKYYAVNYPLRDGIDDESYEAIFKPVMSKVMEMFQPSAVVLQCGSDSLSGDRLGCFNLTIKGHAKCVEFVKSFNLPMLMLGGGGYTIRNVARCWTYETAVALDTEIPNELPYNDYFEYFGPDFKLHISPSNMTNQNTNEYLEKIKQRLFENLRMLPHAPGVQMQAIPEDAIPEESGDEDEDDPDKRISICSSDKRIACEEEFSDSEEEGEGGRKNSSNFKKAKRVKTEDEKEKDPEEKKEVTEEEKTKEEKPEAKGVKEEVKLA

Row | IC50 | Structure (SMILES)
30 | 63.4 nM | CCC(C)(C)C(=O)O[C@H]1C[C@@H](C)C=C2C=C[C@H](C)[C@H](CC[C@@H](O)C[C@@H](O)CC(=O)NO)[C@H]21
31 | 123 nM | CC(C)c1c(C(=O)Nc2ccccc2)c(-c2ccccc2)c(-c2ccc(F)cc2)n1CC[C@@H](O)C[C@@H](O)CC(=O)NO

Row | Structure (SMILES) | IC50
32 | CC[C@H](C)C(=O)O[C@H]1C[C@@H](C)C=C2C=C[C@H](C)[C@H](CC[C@@H](O)C[C@@H](O)CC(=O)NO)[C@H]21 | 64.8 nM

test system: A549; test: Selectivity index, ratio of IC50 for human HS68 cells to IC50 for human A549 cells; format: functional; conditions: not given

Row | Structure (SMILES) | Ratio IC50
33 | CC[C@H](C)C(=O)O[C@H]1C[C@@H](C)C=C2C=C[C@H](C)[C@H](CC[C@@H](O)C[C@@H](O)CC(=O)NO)[C@H]21 | >5.6
34 | CCC(C)(C)C(=O)O[C@H]1C[C@@H](C)C=C2C=C[C@H](C)[C@H](CC[C@@H](O)C[C@@H](O)CC(=O)NO)[C@H]21 | >5
35 | CC(C)c1c(C(=O)Nc2ccccc2)c(-c2ccccc2)c(-c2ccc(F)cc2)n1CC[C@@H](O)C[C@@H](O)CC(=O)NO | >5.7
